Experiments:
[1] = target: RAC-alpha serine/threonine-protein kinase (Homo sapiens) (UniProt P31749); test: Inhibition of AKT1 (unknown origin) at 1 uM relative to control; values are per cent of control
[2] = target: Phosphatidylinositol 4,5-bisphosphate 3-kinase catalytic subunit alpha isoform (Homo sapiens) (UniProt P42336); test: Inhibition of PIK3CA (unknown origin) at 1 uM relative to control; settings: values are per cent of control
Outline: (§1)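 KinomeSCAN competitive binding panel of 100 kinases; compounds tested at 1 µM in duplicate; read-out is percent […] control.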

[3] = target: Casein kinase I isoform delta (Homo sapiens, UniProt P48730); test: Inhibition of CSNK1D (unknown origin) at 1 uM relative to control; values are per cent of control
[4] = target: Proto-oncogene tyrosine-protein kinase Src (Homo sapiens) (UniProt P12931); test: Inhibition of SRC (unknown origin) at 1 uM relative to control; settings: values are per cent of control
Outline: as §1

[5] = target: T1, Serine/threonine-protein kinase 4 (Homo sapiens) (UniProt Q13043); test: Inhibition of MST2 (unknown origin) at 1 uM relative to control; values are per cent of control
T1 sequence (whole entry): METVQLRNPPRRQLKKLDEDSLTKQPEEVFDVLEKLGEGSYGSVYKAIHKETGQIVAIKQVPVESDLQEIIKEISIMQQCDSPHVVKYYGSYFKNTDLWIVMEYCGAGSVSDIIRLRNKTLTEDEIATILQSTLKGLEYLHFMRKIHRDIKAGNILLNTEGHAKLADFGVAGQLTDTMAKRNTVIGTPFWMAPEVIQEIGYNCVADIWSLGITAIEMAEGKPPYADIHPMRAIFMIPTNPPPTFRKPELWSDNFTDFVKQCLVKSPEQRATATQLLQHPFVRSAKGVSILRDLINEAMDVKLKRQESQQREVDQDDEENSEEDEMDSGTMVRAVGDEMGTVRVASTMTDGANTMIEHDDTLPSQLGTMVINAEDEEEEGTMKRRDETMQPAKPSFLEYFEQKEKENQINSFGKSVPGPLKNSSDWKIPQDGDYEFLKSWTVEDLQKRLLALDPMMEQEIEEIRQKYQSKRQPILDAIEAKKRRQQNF

[6] = target: Epidermal growth factor receptor (Homo sapiens) (UniProt P00533); test: Inhibition of EGFR (unknown origin) at 1 uM relative to control; values are per cent of control
[7] = target: Mitogen-activated protein kinase 14 (Homo sapiens) (UniProt Q16539); test: Inhibition of p38-alpha (unknown origin) at 1 uM relative to control; values are per cent of control
[8] = target: T2, Rhodopsin kinase GRK1 (Homo sapiens) (UniProt Q15835); test: Inhibition of GRK1 (unknown origin) at 1 uM relative to control; values are per cent of control
T2 sequence (whole entry): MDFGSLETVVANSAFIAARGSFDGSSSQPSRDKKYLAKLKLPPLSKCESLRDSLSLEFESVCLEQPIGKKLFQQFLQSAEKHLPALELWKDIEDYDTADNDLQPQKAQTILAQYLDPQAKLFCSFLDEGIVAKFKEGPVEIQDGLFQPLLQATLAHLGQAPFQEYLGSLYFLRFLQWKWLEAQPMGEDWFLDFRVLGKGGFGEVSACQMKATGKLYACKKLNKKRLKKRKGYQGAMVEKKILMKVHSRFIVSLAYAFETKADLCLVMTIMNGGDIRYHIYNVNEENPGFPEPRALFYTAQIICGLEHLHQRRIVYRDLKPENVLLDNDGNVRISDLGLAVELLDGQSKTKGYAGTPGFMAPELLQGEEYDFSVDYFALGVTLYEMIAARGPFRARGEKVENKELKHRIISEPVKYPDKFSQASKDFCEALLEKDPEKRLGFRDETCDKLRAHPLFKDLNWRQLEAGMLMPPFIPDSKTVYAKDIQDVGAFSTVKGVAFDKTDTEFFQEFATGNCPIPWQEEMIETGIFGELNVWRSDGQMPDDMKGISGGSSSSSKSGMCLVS

[9] = target: Platelet-derived growth factor receptor beta (Homo sapiens) (UniProt P09619); test: Inhibition of PDGFRB (unknown origin) at 1 uM relative to control; settings: values are per cent of control
Outline: as §1

[10] = target: Dual specificity protein kinase CLK2 (Homo sapiens) (UniProt P49760); test: Inhibition of CLK2 (unknown origin) at 1 uM relative to control; values are per cent of control
[11] = target: Casein kinase I isoform gamma-2 (Homo sapiens) (UniProt P78368); test: Inhibition of CSNK1G2 (unknown origin) at 1 uM relative to control; values are per cent of control
[12] = target: Death-associated protein kinase 1 (Homo sapiens) (UniProt P53355); test: Inhibition of DAPK1 (unknown origin) at 1 uM relative to control; values are per cent of control
[13] = target: Casein kinase II subunit alpha (Homo sapiens) (UniProt P68400); test: Inhibition of CSNK2A1 (unknown origin) at 1 uM relative to control; values are per cent of control
[14] = target: Serine/threonine-protein kinase Nek6 (Homo sapiens) (UniProt Q9HC98); test: Inhibition of NEK6 (unknown origin) at 1 uM relative to control; values are per cent of control
[15] = target: Cyclin-dependent kinase 2 (Homo sapiens) (UniProt P24941); test: Inhibition of CDK2 (unknown origin) at 1 uM relative to control; values are per cent of control
[16] = target: T3, Dual specificity mitogen-activated protein kinase kinase 3 (Homo sapiens) (UniProt P46734); test: Inhibition of MEK3 (unknown origin) at 1 uM relative to control; values are per cent of control
T3 sequence (whole entry): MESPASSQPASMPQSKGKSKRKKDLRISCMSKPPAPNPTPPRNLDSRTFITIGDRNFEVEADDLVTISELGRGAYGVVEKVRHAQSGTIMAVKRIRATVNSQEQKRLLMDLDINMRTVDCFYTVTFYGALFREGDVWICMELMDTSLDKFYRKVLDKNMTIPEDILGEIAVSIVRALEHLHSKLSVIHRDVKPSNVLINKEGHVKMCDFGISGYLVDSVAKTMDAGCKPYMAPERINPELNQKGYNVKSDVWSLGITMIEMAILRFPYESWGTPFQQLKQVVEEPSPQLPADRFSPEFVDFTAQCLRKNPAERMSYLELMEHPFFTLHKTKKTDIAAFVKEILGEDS

[17] = target: 5'-AMP-activated protein kinase catalytic subunit alpha-1 (Homo sapiens) (UniProt Q13131); test: Inhibition of AMPKalpha1 (unknown origin) at 1 uM relative to control; values are per cent of control

Chain of Casein kinase II subunit alpha (Homo sapiens) (P68400 whole entry, looked up): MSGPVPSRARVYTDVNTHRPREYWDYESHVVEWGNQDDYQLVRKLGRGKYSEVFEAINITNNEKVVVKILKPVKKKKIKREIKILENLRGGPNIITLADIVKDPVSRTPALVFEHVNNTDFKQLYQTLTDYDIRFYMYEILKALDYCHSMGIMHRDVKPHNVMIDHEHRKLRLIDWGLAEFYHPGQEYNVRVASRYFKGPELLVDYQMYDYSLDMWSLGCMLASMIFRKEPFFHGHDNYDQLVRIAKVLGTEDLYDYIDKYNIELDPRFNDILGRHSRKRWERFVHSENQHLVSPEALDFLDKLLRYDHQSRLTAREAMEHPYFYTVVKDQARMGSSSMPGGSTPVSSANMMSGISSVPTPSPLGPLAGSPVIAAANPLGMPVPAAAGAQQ
Chain of Epidermal growth factor receptor (Homo sapiens) (P00533 whole entry): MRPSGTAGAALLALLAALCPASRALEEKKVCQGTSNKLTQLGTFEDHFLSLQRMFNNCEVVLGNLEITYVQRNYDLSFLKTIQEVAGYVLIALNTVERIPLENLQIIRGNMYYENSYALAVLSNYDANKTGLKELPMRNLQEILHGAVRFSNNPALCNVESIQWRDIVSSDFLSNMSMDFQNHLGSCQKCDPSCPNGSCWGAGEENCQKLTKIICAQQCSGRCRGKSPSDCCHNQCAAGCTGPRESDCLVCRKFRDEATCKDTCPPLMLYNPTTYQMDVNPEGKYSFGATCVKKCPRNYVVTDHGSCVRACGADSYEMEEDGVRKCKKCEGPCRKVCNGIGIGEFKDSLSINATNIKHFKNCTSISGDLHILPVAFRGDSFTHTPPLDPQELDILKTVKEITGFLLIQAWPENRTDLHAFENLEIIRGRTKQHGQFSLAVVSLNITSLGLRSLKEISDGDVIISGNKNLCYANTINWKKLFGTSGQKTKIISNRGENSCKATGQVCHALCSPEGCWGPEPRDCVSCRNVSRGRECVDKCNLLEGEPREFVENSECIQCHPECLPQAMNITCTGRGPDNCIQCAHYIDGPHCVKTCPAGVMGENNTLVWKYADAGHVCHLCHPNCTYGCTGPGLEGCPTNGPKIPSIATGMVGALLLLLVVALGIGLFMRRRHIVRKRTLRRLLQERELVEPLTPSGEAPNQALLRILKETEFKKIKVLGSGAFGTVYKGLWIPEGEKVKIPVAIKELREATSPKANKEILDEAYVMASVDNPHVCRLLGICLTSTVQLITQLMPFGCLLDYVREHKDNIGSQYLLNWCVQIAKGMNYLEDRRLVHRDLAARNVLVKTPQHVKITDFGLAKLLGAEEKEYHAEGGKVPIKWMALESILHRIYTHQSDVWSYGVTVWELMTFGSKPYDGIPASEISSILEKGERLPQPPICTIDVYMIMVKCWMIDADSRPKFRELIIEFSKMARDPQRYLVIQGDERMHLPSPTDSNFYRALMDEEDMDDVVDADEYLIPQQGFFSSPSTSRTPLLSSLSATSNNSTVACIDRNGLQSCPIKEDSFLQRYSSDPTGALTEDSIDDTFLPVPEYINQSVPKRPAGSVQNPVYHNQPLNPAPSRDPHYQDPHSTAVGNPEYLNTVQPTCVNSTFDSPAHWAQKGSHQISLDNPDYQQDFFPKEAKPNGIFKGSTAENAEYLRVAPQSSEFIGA
Chain of Casein kinase I isoform delta (P48730 whole entry, looked up, canonical isoform): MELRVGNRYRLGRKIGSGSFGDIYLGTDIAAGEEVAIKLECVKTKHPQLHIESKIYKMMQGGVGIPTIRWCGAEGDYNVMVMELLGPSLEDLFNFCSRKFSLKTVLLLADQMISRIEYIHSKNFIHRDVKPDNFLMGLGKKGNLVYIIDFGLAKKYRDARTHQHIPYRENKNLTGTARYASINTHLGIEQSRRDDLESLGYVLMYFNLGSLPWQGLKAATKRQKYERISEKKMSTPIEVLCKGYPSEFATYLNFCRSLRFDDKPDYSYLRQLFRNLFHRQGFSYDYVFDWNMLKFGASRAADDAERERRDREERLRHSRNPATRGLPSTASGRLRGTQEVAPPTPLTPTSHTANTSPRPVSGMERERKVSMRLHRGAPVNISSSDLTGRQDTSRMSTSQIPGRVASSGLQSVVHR
Chain of Proto-oncogene tyrosine-protein kinase Src (Homo sapiens) (P12931 2-536 limits assumed): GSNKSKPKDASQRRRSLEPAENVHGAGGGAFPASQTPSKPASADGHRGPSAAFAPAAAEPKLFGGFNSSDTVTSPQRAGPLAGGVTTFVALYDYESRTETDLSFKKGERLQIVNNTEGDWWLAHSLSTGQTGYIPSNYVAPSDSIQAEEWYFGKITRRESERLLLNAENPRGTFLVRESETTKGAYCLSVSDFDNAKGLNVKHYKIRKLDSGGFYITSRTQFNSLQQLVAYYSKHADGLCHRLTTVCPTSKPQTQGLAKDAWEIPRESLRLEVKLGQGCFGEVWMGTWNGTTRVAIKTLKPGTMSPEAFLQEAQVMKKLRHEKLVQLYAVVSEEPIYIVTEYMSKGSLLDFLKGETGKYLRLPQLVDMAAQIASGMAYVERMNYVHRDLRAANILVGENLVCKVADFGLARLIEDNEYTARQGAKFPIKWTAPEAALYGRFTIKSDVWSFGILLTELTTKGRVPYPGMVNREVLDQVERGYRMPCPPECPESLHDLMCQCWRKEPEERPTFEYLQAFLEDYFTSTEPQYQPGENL
Chain of RAC-alpha serine/threonine-protein kinase (Homo sapiens) (P31749 whole entry, canonical isoform): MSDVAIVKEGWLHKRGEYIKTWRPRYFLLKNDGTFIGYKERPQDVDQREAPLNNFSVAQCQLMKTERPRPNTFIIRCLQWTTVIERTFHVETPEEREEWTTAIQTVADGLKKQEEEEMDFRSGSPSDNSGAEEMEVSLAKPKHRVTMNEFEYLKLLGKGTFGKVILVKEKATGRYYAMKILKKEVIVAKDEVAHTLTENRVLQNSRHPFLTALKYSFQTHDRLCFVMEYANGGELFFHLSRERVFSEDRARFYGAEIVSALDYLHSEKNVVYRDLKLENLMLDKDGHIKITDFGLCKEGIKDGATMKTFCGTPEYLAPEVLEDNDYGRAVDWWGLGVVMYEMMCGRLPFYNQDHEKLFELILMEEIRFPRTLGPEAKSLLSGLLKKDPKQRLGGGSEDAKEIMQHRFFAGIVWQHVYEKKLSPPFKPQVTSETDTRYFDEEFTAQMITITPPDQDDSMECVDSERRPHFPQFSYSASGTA
Chain of Casein kinase I isoform gamma-2 (Homo sapiens) (P78368 whole entry, looked up, canonical isoform): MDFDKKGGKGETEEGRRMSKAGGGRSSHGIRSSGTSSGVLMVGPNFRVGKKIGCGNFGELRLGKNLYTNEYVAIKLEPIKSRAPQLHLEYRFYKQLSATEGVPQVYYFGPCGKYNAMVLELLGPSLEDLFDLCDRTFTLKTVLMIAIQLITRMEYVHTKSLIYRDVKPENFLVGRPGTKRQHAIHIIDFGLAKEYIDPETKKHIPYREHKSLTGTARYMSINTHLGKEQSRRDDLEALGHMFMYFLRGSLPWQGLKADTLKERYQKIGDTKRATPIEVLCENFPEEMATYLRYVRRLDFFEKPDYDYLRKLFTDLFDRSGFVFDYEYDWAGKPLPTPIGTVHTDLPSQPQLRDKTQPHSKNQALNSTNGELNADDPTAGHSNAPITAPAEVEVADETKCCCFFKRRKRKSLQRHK
Chain of Dual specificity protein kinase CLK2 (Homo sapiens) (P49760 whole entry, looked up, canonical isoform): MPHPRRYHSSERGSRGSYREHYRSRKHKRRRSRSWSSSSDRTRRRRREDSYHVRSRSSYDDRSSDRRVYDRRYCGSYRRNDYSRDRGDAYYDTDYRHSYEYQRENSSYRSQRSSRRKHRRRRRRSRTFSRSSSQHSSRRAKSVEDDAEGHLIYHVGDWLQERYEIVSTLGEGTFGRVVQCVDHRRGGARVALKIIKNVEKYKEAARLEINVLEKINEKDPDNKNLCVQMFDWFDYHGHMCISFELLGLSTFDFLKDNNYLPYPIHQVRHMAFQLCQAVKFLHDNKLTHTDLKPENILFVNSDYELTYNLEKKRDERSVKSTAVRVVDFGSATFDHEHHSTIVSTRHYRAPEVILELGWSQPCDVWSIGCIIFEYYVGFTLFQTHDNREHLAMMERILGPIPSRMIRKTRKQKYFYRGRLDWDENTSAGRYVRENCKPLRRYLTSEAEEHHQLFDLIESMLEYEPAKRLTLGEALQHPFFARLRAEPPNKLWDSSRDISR
Chain of Serine/threonine-protein kinase Nek6 (Homo sapiens) (Q9HC98 whole entry): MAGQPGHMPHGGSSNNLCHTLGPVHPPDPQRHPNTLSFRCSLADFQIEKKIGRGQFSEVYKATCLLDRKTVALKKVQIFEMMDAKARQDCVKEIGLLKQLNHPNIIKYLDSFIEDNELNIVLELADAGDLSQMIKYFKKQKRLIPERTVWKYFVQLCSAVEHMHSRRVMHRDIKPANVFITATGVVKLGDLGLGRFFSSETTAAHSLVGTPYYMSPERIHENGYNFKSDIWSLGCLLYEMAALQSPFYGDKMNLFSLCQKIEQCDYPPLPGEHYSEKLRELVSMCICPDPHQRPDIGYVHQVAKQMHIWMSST
Chain of Mitogen-activated protein kinase 14 (Homo sapiens) (Q16539 whole entry): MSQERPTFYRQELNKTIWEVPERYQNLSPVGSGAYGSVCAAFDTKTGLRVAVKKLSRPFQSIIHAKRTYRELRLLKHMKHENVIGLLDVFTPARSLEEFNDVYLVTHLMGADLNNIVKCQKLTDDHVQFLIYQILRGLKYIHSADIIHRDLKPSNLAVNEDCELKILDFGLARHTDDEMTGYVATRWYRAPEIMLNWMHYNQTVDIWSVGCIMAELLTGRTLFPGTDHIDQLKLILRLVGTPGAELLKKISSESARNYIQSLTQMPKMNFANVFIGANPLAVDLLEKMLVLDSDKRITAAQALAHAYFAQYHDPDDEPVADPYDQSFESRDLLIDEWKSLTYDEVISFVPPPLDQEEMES

SMILES | residual activity [1] | residual binding, % of control [2] | residual activity [3] | residual binding, % of control [4] | residual activity [5] | residual activity [6] | residual activity [7] | residual activity [8] | residual binding, % of control [9] | residual activity [10] | residual activity [11] | residual activity [12] | residual activity [13] | residual activity [14] | residual activity [15] | residual activity [16] | residual activity [17]
CCOC(=O)c1sc(-c2ccncc2)nc1O | 75% | 100% | 90% | 81% | 84% | 78% | 76% | 99% | 89% | 86% | 77% | 77% | 50% | 65% | 100% | 100% | 68%
COc1ccc(-c2nc(-c3ccnc(N)n3)sc2C(N)=O)c(Cl)c1 | 66% | 83% | 0.6% | 100% | 71% | 81% | 100% | 100% | 62% | 10% | 5.2% | 100% | 95% | 85% | 84% | 35% | 76%
NC(=O)c1sc(-c2ccnc(N)n2)nc1-c1ccc(Cl)cc1Cl | 80% | 78% | 0.7% | 100% | 100% | 100% | 95% | 75% | 52% | 7.9% | 5% | 100% | 66% | 81% | 100% | 25% | 100%
